Measurements: ChEMBL document CHEMBL4513216, “Probing the Open Global Health Chemical Diversity Library for Multistage-Active Starting Points for Next-Generation Antimalarials” (ACS Infect Dis, 2020)

Assay: Toxicity liver stage against HepG2, at 10uM
Assay type: cell-based
Parameters: test concentration 10 uM, cell line HepG2-A16-CD81EGFP
Conditions: human, HepG2-A16-CD81EGFP cells; read-out: INHIBITION
In short: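 Uninfected HepG2-A16-CD81EGFP cells, 3 × 10^3 per well, 1536-well, plated on prespotted compound at 10 μM final, parasite-free screening media added to match infected plates; puromycin 10 μM positive, DMSO 0.5% negative; run in parallel with 48 h PbLuc assay at 37 °C, 5% CO2; viability by CellTiter-Glo luminescence, normalized to controls.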

Structure (SMILES)	cytotoxicity at 10 µM
CCN(CC)S(=O)(=O)c1ccc(C(=O)NC(C)(C#N)C2CC2)cc1 (configuration not stated)	-5.77%
O=C1N(Cc2ccccc2)C[C@H]2CN(Cc3ccccc3Cl)CCN12	2.23%
CCNC(=O)NC[C@H]1Cn2c(-c3ccccc3)cnc2CO1	-2.12%
CC(C)N1CCOC[C@H]1c1nc(-c2ccncc2)c[nH]1	6.73%
CC1=C[C@@H](CN2CCCC2)[C@H](C(C)C)C[C@H]1Cc1nnc(C)o1	2.47%
COc1cc2nc(C)n(CC(=O)NCCCO)c(=O)c2cc1OC	-0.869%
COCCn1/c(=N\C(=O)CN(C)S(C)(=O)=O)sc2cccc(F)c21	-11.5%
N#Cc1ccc(C(=O)N2CC(c3nc(-c4ncccn4)no3)C2)cc1	-0.713%
CCCc1nnsc1C(=O)NCC(O)c1ccc(SC)cc1 (configuration not stated)	1.71%
CC(=O)N1CCC2(CC1)NC(=O)[C@H]1CN(Cc3cccnc3)C[C@H]12	-1.77%
O=C(NC1CC1)N1CC[C@H]2[C@H]1CCN2c1ncccn1	3.08%
CC(=O)N1CCC2(CCCN(S(=O)(=O)c3ccc(F)cc3)C2)C1 (configuration not stated)	2.26%
COC(=O)CCC(=O)N1CCc2nc(C(=O)N3CCOCC3)sc2CC1	15.3%
CC1N(CC2CC2)C(=O)COC12CCN(C(=O)c1cscn1)CC2 (configuration not stated)	-8.04%
COCC1CN(C(=O)[C@H]2CCCO2)Cc2nnn(CC3CC3)c21 (some centres not stated)	-1.59%
O=C(c1ccco1)N1CC[C@@H]2O[C@H](COCC3CCOCC3)CC[C@@H]21	6.8%
Cc1ccc(C(=O)N2CCC3(CC2)COCCN(S(C)(=O)=O)C3)cc1C	3.27%
Cc1ccoc1C(=O)N1CC(C(=O)N2CCOCC2)C2(CCOCC2)C1 (configuration not stated)	-1.2%
Cc1ccsc1C(=O)N1CC(C(=O)N2CCCC2)C2(CCOCC2)C1 (configuration not stated)	3.68%
CC1(C)Cc2ccccc2-c2nc(NCCO)[nH]c(=O)c21	-5.46%
CNC(=O)[C@H]1CCS(=O)(=O)[C@@H]2CN(Cc3ccc(OC)cc3)C[C@H]12	-10.3%
O=C(C1CCC1)N1CCC2(COCc3cnc(N4CCOCC4)nc32)C1 (configuration not stated)	-11.8%

Structure (SMILES)	cytotoxicity at 10 µM
Cc1ccc(-c2nc(C3CCN(C(=O)c4ccnn4C)CC3)no2)cn1	-5.17%
c1cnnc(N[C@@H]2CC[C@@H]3CN(Cc4ccc5cc[nH]c5c4)C[C@@H]32)c1	-0.423%
Cc1cc(C)nc(C2(C)CCCN2CCO)n1 (configuration not stated)	-3.89%
CNC(=O)C1CN(c2ccnc(C)n2)CCN1Cc1ccccc1 (configuration not stated)	8.48%
CC(C)N1CCCC(Cc2nccnc2Cl)CC1 (configuration not stated)	-3.97%
CN(C)c1ncc(I)c(C2CCCCN2S(C)(=O)=O)n1 (configuration not stated)	5.09%
CC(C)C(=O)N1CCC(C)(c2cc(O)[nH]n2)CC1	-14.5%
NCCC(=O)N1CCC2(CC1)CN(C(=O)Cc1cccc(Cl)c1)CCO2	5.56%
CC(C#N)CNC(=O)Nc1ccc(-c2ccc[nH]2)cc1 (configuration not stated)	1.2%
CC(=O)N1CCN(c2ccccc2CNc2ccc(C)cn2)CC1	11.2%
NC(=O)c1cnc(NCC(=O)NCc2ccccc2)c(Cl)c1	3.89%
Cc1ccc(NC(=O)N2CCOC(C)(c3cnn(C)c3)C2)c(C)c1 (configuration not stated)	6.05%
CC(NCc1ccnc(OC2CCC2)c1)c1cnn(C)c1 (configuration not stated)	5.64%
CCc1noc(C)c1C(=O)NCc1c(C)nn(CCOC)c1C	-9.35%
Cc1c(F)cccc1NC(=O)N(C(C)CS(C)(=O)=O)C1CC1 (configuration not stated)	8.29%
O=C(c1cnc(NCCC2CCCO2)c(Cl)c1)N1CCCCC1 (configuration not stated)	-2.01%
O=C(c1ccc(-n2cc(Br)cn2)cc1)N1CCN(c2cnccn2)CC1	1.52%
O=C(NCc1ccc2c(c1)OCO2)c1ccc(N2CCCCCC2)nc1	-6.78%
N#Cc1ccc(F)c(CSCCN2CCOCC2)c1	-5.71%
COc1cc(C(=O)NS(=O)(=O)c2cncc(Br)c2)cc(OC)c1C	4.77%
COc1ccc(OC)c(C(=O)N2CCC(Nc3cccnc3)CC2)c1	-138%
CCOc1ccc(NC(=O)N2CCOC(C(N)=O)C2)cc1C (configuration not stated)	-140%

Structure (SMILES)	cytotoxicity at 10 µM
CNS(=O)(=O)CC1CCCN1C(=O)c1ccc(C)c(C)c1 (configuration not stated)	-6.93%
COCCCNC(=O)CN1CCC(c2ccccc2)C1 (configuration not stated)	20.3%
CN(C)c1nccc(CNS(=O)(=O)c2ccc(F)c(Cl)c2)n1	-140%
CCOC(=O)C1CSCCN1C(=O)c1ccc(-n2nc(C)cc2C)cc1 (configuration not stated)	-4.92%
O=C(NCCc1ccccn1)N1CCOC(c2ccccc2Cl)C1 (configuration not stated)	-7.75%
CC(C)(NS(C)(=O)=O)c1nc(-c2cccc(Cl)c2)no1	2.31%
CCS(=O)(=O)NCCNC(=O)c1cc(Cl)c2c(c1)OCCCO2	5.98%
COc1ccc(CNC2CCN(CCc3ccncc3)CC2)cc1O	-10.5%
CCN(CC)C(=O)CCNC(=O)Cc1nc(-c2ccco2)oc1C	26.8%
CC(C(=O)NCc1ccnc(N(C)C)c1)n1cncn1 (configuration not stated)	-9.7%
Cc1nc(C(C)(C)NC(=O)Nc2cccc(C#N)c2)no1	-7.79%
O=C(NS(=O)(=O)c1cc(Cl)sc1Cl)c1cccc2c1OCCO2	5.32%
Cc1nc(CCNC(=O)N2CCC(Cc3cnn(C)c3)C2)cs1 (configuration not stated)	-6.13%
Cc1cnn(CC2CCCCN2CC(=O)NCc2ccccn2)c1 (configuration not stated)	-6.16%
O=C(c1ccnnc1)N1CCN2C[C@H](OCc3ccccn3)C[C@H]2C1	-77.2%
Cc1cccc2c(=O)n(C(C)Cc3cccnc3)cnc12 (configuration not stated)	-13.5%
CC(=O)c1cnc(NCCCN2CCOCC2)nc1C	-2.77%
CCC[C@@H]1CN(C(=O)Cc2sc(C)nc2C)C[C@H]1C(=O)O	-125%
Cc1cc(C(=O)N2C[C@@H](CN(C)CCN(C)C)[C@@H](CO)C2)nc(C)n1	7.01%
Cc1ccnn1CCC(=O)N1CCN(C2CCc3ccccc3C2)CC1 (configuration not stated)	-118%
Cc1nn(C)cc1CN1CCCn2nc(CNC(=O)C3CCC3)cc2C1	2.84%
COCCn1cnnc1Cn1ccnc1-c1ccccc1C	-7.58%

Structure (SMILES)	cytotoxicity at 10 µM
CC(=O)c1cn(CC(=O)N2CCC3(CC2)OCCO3)c2ccccc12	0.436%
COc1ccc(C(=O)N2C[C@@H](C)[C@@](C)(O)C2)cc1N1CCOCC1	11.3%
NC(=O)NCCC(=O)NCc1cccnc1N1CCc2ccccc2C1	4.92%
CN(C)CCNC(=O)c1ccc(OC2CCN(S(C)(=O)=O)CC2)c(Cl)c1	1.33%
Cc1nc[nH]c1CN1CCN(C(=O)c2cccs2)[C@H]2CS(=O)(=O)C[C@H]21	-0.0714%
CCCn1ccc(C(=O)N2CCOC(c3nc(-c4cccs4)no3)C2)n1 (configuration not stated)	8.54%
Cc1ncsc1C(=O)NC1CCN(CCC(=O)Nc2ccccc2)CC1	-1.39%
Cn1ncc2c(=O)[nH]c(CN3CCCC3Cc3ccc(F)cc3)nc21 (configuration not stated)	0.301%
CC(NC(=O)NCC1(c2ccc(F)cc2)CCCC1)c1nncn1C (configuration not stated)	-6.27%
CCc1nc(C2CCCN2Cc2nnc(C3CC3)o2)no1 (configuration not stated)	-13.2%
CC(C)C(=O)NS(=O)(=O)c1ccc(C#N)cc1C(F)(F)F	-12.3%
Cc1cnn(CC2CCCN2Cc2nnc(C)o2)c1 (configuration not stated)	-11.2%
COc1ccccc1N1CCC(CNS(=O)(=O)c2cccc(C#N)c2)C1 (configuration not stated)	-4.13%
Cc1ncsc1C(=O)N(C)Cc1cccnc1	-5.57%
Cc1nn(C)c(N(C)C)c1CNC1CCOc2ccccc21 (configuration not stated)	-9.66%
CCN1CCN(C(=O)c2cccn2Cc2ccccc2)CC1	-12.3%
Cc1cnc(CN2CCCC2c2noc(C3CC3)n2)cn1 (configuration not stated)	-13.5%
c1ncn(CC2CCCN(Cc3noc(C4CC4)n3)C2)n1 (configuration not stated)	0.428%
Cc1cccc(OCC(=O)N2CCN(C3CCOC3=O)CC2)c1C (configuration not stated)	-15%
CC(Cn1cccn1)NC(=O)N1CCN(Cc2ccncc2)CC1 (configuration not stated)	-20.8%
Cc1cnn(C2CCCN(C(=O)COc3ccc(C(N)=O)cc3)C2)c1 (configuration not stated)	-0.0295%
CC(C)C(Sc1nnnn1-c1ccccc1)C(=O)NCc1cccnc1 (configuration not stated)	-3.02%

Structure (SMILES)	cytotoxicity at 10 µM
CN(C)C(=O)CS(=O)(=O)Cc1cc(Cl)c2c(c1)OCO2	-6.24%
CSC(C)C(=O)N1CCCN(Cc2cscn2)CC1 (configuration not stated)	-2.19%
CCOCC(O)CN1CCN(C(=O)Cc2ccccc2C)CC1 (configuration not stated)	-3.43%
CCCSCC(=O)NS(=O)(=O)c1ccc2c(c1)OCCO2	-9.78%
Fc1cccc(-c2nc(CN3CCOC(Cn4cncn4)C3)co2)c1 (configuration not stated)	-11.4%
CC(Cn1cccn1)NC(=O)NCc1cccs1 (configuration not stated)	-0.12%
CC(=O)N(Cc1ncc(C)o1)C1CCN(Cc2ccncc2Cl)C1 (configuration not stated)	3.68%
Cn1cccc1C(=O)N1C[C@@H]2C[C@@H](c3nc(C4CC4)cs3)O[C@@H]2C1	-113%
O=C([C@@H]1CC[C@@H]2[C@@H](CCN2Cc2ccoc2)O1)N1CCCC1	-10.2%
Cc1cccc(CN2C(=O)C[C@H]3[C@@H]2CCN3Cc2ccc(F)cc2)n1	2.2%
CCN1CCC2(CC1)CC(NCc1cccs1)c1ccccc1O2 (configuration not stated)	-11.6%
Cc1cccc(COCC2c3nnn(C)c3CCN2Cc2ccoc2)n1 (configuration not stated)	-142%
Cc1cccc(CN2Cc3[nH]nc(COCc4nccs4)c3C2)n1	-7.12%
COCCNC(=O)[C@H]1CN(Cc2sccc2C)C[C@H]2OCC[C@@H]12	2.05%
COc1ccc(CN2C[C@@H]3CN(Cc4ccoc4)C[C@@H]3C2=O)cc1	-8.37%
COCC(=O)N1CCC[C@]2(C(=O)N(C)C)CN(c3ccccn3)C[C@@H]2C1	-10.1%
Cc1cccc(CN2CC[C@H]3CO[C@H](CNC(=O)N(C)C)[C@H]3C2)c1	1.47%
O=C(c1ccsc1)N1CCC2(CCN(Cc3ccccn3)C2=O)C1 (configuration not stated)	-147%
O=C(Cc1ccccn1)N1C[C@H]2CC[C@@H](C1)N(Cc1ccccc1)C2=O	-13%
